The record followed here is ChEMBL document CHEMBL2203244, “Discovery and optimization of a series of 2-aminothiazole-oxazoles as potent phosphoinositide 3-kinase γ inhibitors” (Bioorg Med Chem Lett, 2012).

Values after ≈ are worked out from the molar mass of the structure shown.

As usually defined, the IC50 is the concentration at which inhibition is half-maximal. The term solubility denotes how much of the substance goes into solution per volume. A high value points to a readily soluble substance.

The target of series [1] is Phosphatidylinositol 4,5-bisphosphate 3-kinase catalytic subunit gamma isoform (Mus musculus, UniProt Q9JHG7). The series is described as follows: Inhibition of PI3Kgamma in mouse RAW264.7 cells assessed as inhibition of C5a-induced PKB/Akt phosphorylation incubated for 30 mins prior to C5a-induction measured after 5 mins by immunostaining method. Type of series: cell-based. In a few lines:
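Raw264.7 murine macrophage-like cells seeded at 8 × 10⁶ per well, grown 24 h, switched to serum-free 0.1% BSA medium for 3 h at 37 °C. Pretreated with or without a range of inhibitor concentrations for 30 min, then stimulated with 5 nM C5a for 5 min at 37 °C. PKB/Akt phosphorylation scored as the cellular read-out.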

In series [2] the target is T1, Phosphatidylinositol 4,5-bisphosphate 3-kinase catalytic subunit gamma isoform (Homo sapiens, UniProt P48736). The experiment in a line: Inhibition of human PI3Kgamma using phosphatidylinositol as substrate and [33gammaP]ATP after 2 hrs by scintillation counting. In a few lines: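 Recombinant human PI3Kγ (20 ng) incubated 2 h at 30 °C with test inhibitor or DMSO in 20 mM Tris–HCl pH 7.4, 5 mM MgCl2, 5 mM DTT, with ATP/[33P]ATP and PtdIns/PtdSer lipid vesicles as substrate. Reaction stopped with 25 mM EDTA. Product captured on phospholipid scintillant-coated plates, washed with PBS, and bound radioactivity counted by scintillation.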
T1 sequence (P48736 whole entry, canonical isoform): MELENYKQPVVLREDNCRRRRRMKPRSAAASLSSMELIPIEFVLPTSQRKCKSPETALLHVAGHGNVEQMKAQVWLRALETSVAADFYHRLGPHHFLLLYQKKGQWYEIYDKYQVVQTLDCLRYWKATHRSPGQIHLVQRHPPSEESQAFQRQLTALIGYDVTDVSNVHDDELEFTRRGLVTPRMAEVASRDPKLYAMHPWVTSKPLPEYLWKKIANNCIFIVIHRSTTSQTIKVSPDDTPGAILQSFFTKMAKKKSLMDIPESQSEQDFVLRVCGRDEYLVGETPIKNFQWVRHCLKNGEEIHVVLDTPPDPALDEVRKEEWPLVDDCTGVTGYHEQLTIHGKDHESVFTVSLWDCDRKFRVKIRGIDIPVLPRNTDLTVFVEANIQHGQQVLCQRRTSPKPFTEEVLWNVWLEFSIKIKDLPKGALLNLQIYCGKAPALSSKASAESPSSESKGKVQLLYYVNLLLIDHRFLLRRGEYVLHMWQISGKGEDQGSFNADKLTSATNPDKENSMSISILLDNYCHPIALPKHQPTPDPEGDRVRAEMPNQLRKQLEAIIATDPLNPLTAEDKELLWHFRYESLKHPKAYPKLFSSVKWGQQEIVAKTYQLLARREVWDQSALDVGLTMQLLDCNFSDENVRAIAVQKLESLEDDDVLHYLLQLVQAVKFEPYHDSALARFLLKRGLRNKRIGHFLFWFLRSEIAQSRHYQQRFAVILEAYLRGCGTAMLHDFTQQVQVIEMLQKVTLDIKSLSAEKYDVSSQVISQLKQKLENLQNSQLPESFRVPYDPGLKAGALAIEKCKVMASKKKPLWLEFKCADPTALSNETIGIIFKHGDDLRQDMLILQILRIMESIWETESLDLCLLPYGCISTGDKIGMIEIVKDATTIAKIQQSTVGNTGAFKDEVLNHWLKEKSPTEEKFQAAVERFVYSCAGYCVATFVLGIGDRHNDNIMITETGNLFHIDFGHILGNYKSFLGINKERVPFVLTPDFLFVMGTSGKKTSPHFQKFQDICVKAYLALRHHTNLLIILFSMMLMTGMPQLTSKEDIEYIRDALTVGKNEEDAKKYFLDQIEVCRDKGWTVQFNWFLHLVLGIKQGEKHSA

The species entered for a further series is Homo sapiens. The series is described as follows: Selectivity ratio of IC50 for human PI3Kalpha to IC50 for human PI3Kgamma. In a few lines: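 Human PI3Kα and PI3Kγ (20 ng each) assayed by the same radiometric lipid-kinase procedure: 2 h at 30 °C, pH 7.4 Tris buffer with MgCl2 and DTT, [33P]ATP and PtdIns/PtdSer vesicles, stopped with EDTA, captured on scintillant-coated plates and counted. Ratio taken as the PI3Kα IC50 divided by the PI3Kγ IC50.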

Series [3] in a line: Aqueous solubility of the compound. Particulars: water (aqueous). Type of series: physicochemical. The essentials: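 Solubility determined in water.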
Series [4] is described as follows: Permeability of the compound at pH 6.2 by PAMPA assay. Type of series: ADME. Particulars: read-out: permeability. In a few lines:
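PAMPA membrane permeability measured at pH 6.2, reported as Pe in cm/s.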
A general note: The PAMPA barrier holds no transporters, so it reflects passive diffusion.

Series [5] has as its target Phosphatidylinositol 4,5-bisphosphate 3-kinase catalytic subunit alpha isoform (Homo sapiens, UniProt P42336). The experiment in a line: Inhibition of human PI3Kalpha using phosphatidylinositol as substrate and [33gammaP]ATP after 2 hrs by scintillation counting. The essentials:
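Recombinant human PI3Kα (20 ng) incubated 2 h at 30 °C in 20 mM Tris–HCl pH 7.4, 5 mM MgCl₂, 5 mM DTT with unlabelled ATP plus [γ-³³P]ATP and lipid vesicles of PtdIns and 25 µM PtdSer (final), with inhibitor or DMSO. Stopped with 25 mM EDTA, captured on phospholipid scintillant-coated plate, PBS-washed, bound counts per second read.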

Series [6] concerns the target T1, Phosphatidylinositol 4,5-bisphosphate 3-kinase catalytic subunit gamma isoform.

Phosphatidylinositol 4,5-bisphosphate 3-kinase catalytic subunit gamma isoform (Mus musculus, UniProt Q9JHG7), sequence (Q9JHG7 whole entry, canonical isoform): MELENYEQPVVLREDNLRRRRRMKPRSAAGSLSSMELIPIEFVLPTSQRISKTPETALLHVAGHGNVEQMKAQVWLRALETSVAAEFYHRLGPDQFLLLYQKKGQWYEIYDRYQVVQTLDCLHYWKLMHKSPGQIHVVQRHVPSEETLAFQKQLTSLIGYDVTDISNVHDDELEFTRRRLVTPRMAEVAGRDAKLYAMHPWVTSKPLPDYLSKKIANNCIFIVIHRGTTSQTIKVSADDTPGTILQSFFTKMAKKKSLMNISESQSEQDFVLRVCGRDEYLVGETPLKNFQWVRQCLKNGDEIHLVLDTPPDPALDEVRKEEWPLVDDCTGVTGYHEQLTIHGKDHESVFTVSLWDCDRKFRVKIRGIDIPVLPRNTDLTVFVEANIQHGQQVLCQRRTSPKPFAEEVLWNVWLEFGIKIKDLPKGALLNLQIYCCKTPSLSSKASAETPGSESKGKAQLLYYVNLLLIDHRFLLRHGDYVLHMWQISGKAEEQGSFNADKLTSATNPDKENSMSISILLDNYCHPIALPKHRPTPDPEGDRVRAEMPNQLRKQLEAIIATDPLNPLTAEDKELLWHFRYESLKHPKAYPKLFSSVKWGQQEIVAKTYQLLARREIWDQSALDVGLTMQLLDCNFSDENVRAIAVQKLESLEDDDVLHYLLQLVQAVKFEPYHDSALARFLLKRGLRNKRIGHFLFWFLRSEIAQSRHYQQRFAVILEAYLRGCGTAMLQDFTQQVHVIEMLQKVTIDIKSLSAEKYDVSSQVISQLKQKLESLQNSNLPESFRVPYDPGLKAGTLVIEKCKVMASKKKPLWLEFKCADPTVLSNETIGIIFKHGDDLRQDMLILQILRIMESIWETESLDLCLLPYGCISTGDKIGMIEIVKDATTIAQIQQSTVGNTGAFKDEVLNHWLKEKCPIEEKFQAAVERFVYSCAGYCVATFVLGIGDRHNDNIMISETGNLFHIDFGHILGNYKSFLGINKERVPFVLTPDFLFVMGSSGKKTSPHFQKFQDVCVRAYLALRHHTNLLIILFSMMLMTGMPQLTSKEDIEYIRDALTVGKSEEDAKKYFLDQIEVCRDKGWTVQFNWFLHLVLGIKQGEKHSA
Phosphatidylinositol 4,5-bisphosphate 3-kinase catalytic subunit alpha isoform, sequence (P42336 whole entry, canonical isoform): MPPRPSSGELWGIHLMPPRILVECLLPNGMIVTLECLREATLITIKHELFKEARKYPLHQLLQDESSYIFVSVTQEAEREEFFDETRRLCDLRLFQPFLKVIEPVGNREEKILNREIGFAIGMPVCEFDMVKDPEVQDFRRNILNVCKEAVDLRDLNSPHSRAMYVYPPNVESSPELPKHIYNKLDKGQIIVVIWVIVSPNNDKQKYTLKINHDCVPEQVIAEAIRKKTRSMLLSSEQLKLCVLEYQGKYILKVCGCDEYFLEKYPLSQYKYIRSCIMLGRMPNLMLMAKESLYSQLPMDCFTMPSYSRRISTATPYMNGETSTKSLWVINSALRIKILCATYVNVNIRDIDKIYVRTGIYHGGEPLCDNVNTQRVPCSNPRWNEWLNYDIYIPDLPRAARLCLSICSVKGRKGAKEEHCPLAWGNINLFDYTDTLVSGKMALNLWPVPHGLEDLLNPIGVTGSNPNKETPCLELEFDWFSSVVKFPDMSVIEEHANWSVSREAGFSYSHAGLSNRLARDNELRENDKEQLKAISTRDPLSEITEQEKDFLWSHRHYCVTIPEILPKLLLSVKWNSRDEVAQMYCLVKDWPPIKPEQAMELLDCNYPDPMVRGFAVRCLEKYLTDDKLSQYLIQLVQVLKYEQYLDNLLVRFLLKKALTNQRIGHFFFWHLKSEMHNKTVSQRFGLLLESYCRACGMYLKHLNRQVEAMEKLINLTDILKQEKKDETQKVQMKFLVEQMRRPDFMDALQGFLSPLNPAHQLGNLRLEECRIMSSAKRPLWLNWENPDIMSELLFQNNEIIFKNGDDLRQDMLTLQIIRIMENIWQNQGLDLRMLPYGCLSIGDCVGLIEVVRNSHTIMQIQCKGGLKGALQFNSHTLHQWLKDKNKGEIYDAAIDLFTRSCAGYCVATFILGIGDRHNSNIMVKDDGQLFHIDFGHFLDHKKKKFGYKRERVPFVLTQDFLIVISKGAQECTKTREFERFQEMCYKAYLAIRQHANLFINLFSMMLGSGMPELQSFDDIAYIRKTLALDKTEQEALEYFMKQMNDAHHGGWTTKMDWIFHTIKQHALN

Turning to `CSc1ncc(-c2sc(NC(C)=O)nc2C)o1`, the results for the IC50 in series [1] and in series [2] were 322 nM and 22 nM, respectively.
Take `CC(=O)Nc1nc(C)c(-c2cnc(-c3cccnc3)o2)s1`: the Ratio IC50 in the series listed under Homo sapiens is 15. The solubility in series [3] was found to be 0.39 µg/mL (≈ 1.3 µM). Moreover, the Papp in series [4] is 77.3 ×10⁻⁶ cm/s. Also, the IC50 was determined as 59 nM in series [1], 46 nM in series [5] and 3 nM in series [2].
Consider `CC(=O)Nc1nc(C)c(-c2cnc(C)o2)s1`, for which the IC50 in series [2] turned out to be 181 nM.
Consider `CC(=O)Nc1nc(C)c(-c2cnc(Sc3cccnc3)o2)s1`, for which the Ratio IC50 in the series filed under Homo sapiens is 7. The IC50 was found to be 279 nM in series [1], 112 nM in series [5] and 16 nM in series [2].
`CC(=O)Nc1nc(C)c(-c2cnc(Nc3cccnc3)o2)s1`: the Ratio IC50 in the series filed under Homo sapiens was 9. The IC50 worked out at 431 nM in series [1], 102 nM in series [5] and 12 nM in series [2].
As to `CC(=O)Nc1nc(C)c(-c2cnc(S(C)(=O)=O)o2)s1`, the Ratio IC50 in the series filed under Homo sapiens is 16. For the same molecule, the figures for the IC50 in series [1], in series [5] and in series [2] were 222 nM, 195 nM and 12 nM, respectively.
Consider `CC(=O)Nc1nc(C)c(-c2cnc(Cc3cccc(C(=O)O)c3)o2)s1`, for which the IC50 in series [1] was over 10000 nM; in series [2], 223 nM.
For `CC(=O)Nc1nc(C)c(-c2cnc(Nc3cccc(C(=O)O)c3)o2)s1`, the Ratio IC50 in the series filed under Homo sapiens is 27. Moreover, the Papp in series [4] stood at 1.4 ×10⁻⁶ cm/s. The IC50 in series [1] was over 10000 nM; in series [5], 328 nM; in series [2], 12 nM.
As to `CC(=O)Nc1nc(C)c(-c2cnc(C(C)(C)C)o2)s1`, the Ratio IC50 in the series filed under Homo sapiens turned out to be 5. Also, the concentration in solution in series [3] (solubility) was 35.2 µg/mL (≈ 126 µM). Besides, the Papp in series [4] came out at 88.4 ×10⁻⁶ cm/s. Moreover, the IC50 in series [1] amounted to 113 nM; in series [5], 15 nM; in series [2] it was 3 nM.
Consider `CC(=O)Nc1nc(C)c(-c2cnc(N(C)C)o2)s1`, for which the values for the 50% inhibitory concentration (IC50) in series [1] and in series [2] were 1220 nM and 46 nM, respectively.
As to `CC(=O)Nc1nc(C)c(-c2cnc(CC(F)(F)F)o2)s1`, in the series listed under Homo sapiens, the Ratio IC50 came out at 4. For the same molecule, the IC50 in series [1] was found to be 88 nM; in series [5], 43 nM; in series [2], 10 nM.
With `CC(=O)Nc1nc(C)c(-c2cnc(Nc3ccc(Cl)cc3)o2)s1`, the midpoint of inhibition in series [2], the IC50, lay at 346 nM.
Turning to `CC(=O)Nc1nc(C)c(-c2cnc(Nc3ccc(Cl)nc3)o2)s1`, the IC50 in series [1] was determined as 1040 nM; in series [2], 24 nM.
On to `CC(=O)Nc1nc(C)c(-c2cnc(Oc3cccnc3)o2)s1`, for which the results for the IC50 in series [1] and in series [2] were 1670 nM and 117 nM, respectively.
For `CC(=O)Nc1nc(C)c(-c2cnc(C(C)(C)O)o2)s1`, the half-inhibitory concentration (IC50) was found to be 369 nM in series [1] and 25 nM in series [2].
Take `CC(=O)Nc1nc(C)c(-c2cnc(Cc3cccnc3)o2)s1`: the IC50 in series [2] was found to be 95 nM.
For the molecule `CC(=O)Nc1nc(C)c(-c2cnc(N3CCOCC3)o2)s1`, the IC50 in series [1] was 599 nM; in series [2], 24 nM.
`COc1ncc(-c2sc(NC(C)=O)nc2C)o1` gave an IC50 in series [2] of 250 nM.
Consider `CC(=O)Nc1nc(C)c(-c2cnc(N3CCCC(O)C3)o2)s1` (stereo not given), for which the IC50 in series [1] is 237 nM; in series [2], 14 nM.
With `CC(=O)Nc1nc(C)c(-c2csc(Nc3cccc(C(=O)O)c3)n2)s1`, in series [6], the IC50 was determined as 5 nM.
For the molecule `CC(=O)Nc1nc(C)c(-c2cnc(CO)o2)s1`, the IC50 in series [2] came out at 161 nM.
